Screening data (PubChem)
A selection: hits, their analogues and other compounds. The true share with any hit is near 3.7%.
Yeast life ext = extends the lifespan of yeast; S. cerevisiae growth with nicotinamide, OD615; deaD strain in restrictive glucose medium; inhibition of the nicotinamide effect, % at 10 µM; actives 0.68% (n = 130,000);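 active = inhibition above a set limit, placed 3 SD over the median of all compounds, cut at about 26% in these data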;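 also: 0% = nicotinamide-treated wells and 100% = cells grown without nicotinamide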
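Measured by: optical density (absorbance) at 615 nm; System: modified budding yeast, DeaD strain; Medium: restrictive CSMM-D dextrose medium; Timing: 4 h preincubation then 48 h treatment at 30 °C.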
BB579 growth dn = chemicals that inhibit yeast BB579 growth in restrictive medium (lifespan-shortening candidates). S. cerevisiae BB579 growth, OD615, 48 h. inhibition, % at 10 µM. actives 0.51% (n = 140,000);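 active = inhibition above a set limit, 3 SD over the mean compound inhibition, cut at about 44% in these data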
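Assay system: S. cerevisiae DeaD strain BB579 yeast. Medium: CSMM-D restrictive synthetic medium containing dextrose (glucose). Times: 4 h cell preincubation, 48 h compound exposure, 30 °C humidified. Signal: OD615 turbidity measurement. Benchmarks: positive control amphotericin B 10 µg/mL.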
Insulin prom inh = TRM-6 insulin promoter activity inhibition; AID 1273; TRM-6 cells, insulin promoter-eGFP reporter, imaging; reporter expression induced with tamoxifen; actives 0.9% (n = 130,000); inhibition, % at 2 µM;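 active = inhibition above the mean plus 3 SD, with well images judged a real hit on visual review, cut at about 60% in these data, passing the limit was not always enough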
Efa HMGR inh = blocks class II HMG-CoA reductase of Enterococcus faecalis; purified E. faecalis HMGR, NADPH absorbance 340 nm kinetic; inhibition, % at 10 µM; actives 0.41% (n = 190,000);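 active = inhibition above a set limit, the median over all tested compounds plus 3 SD, cut at about 9.5% in these data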;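 also: enzyme runs in reverse so mevalonate oxidation gives rising NADPH absorbance; 0% = complete reaction with DMSO and 100% = background rate lacking mevalonate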
RAM inhibit = inhibitors of the yeast RAM network | S. cerevisiae dse1pr::URA3 reporter, 5-FOA growth OD615, 2 d; analog-sensitive cbk1-as2 kinase mutant strain | inhibition, % at 50 µM | actives 1.8% (n = 190,000);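 active = inhibition above a set limit, 3 SD over mean compound inhibition, cut at about 8.4% in these data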;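 also: 0% = DMSO-only wells with no growth and 100% = 10 µM 1-NA-PP1 full growth; inhibition rescues growth on 5-FOA so higher OD means more RAM inhibition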
* = called active by the depositor; . = no result shown.

SMILES	Yeast life ext	BB579 growth dn	Insulin prom inh	Efa HMGR inh	RAM inhibit
CCOC(=O)N1CCN(C(=O)c2ccc3nc(C)sc3c2)CC1	0	-21	71*	1	0
O=C(COC(=O)CCC(NC(=O)OCc1ccccc1)C(=O)OCC(=O)Nc1ccccc1)Nc1ccccc1 (stereo not given)	-1	-8	.	4	10*
CSc1ccccc1-c1nnc(-c2ccccc2)o1	-13	-62	-9	1	2
C=CCc1ccccc1OCCSc1nc2ccc([N+](=O)[O-])cc2s1	4	-14	-81	2	11*
CCOC(=O)C(NC(=O)Cc1ccccc1)(Nc1cc(C)on1)C(F)(F)F (stereo not given)	.	-40	-62	12*	0
O=C(O)/C=C/C(=O)Nc1ccccc1C(=O)OCC(=O)c1ccc2c(c1)OCCO2	.	.	56	-3	1
CCOc1ccc2c(c1)-c1c(ssc1=S)C(C)(C)N2C	39*	-9	-50	4	8.8*
CNc1ccccc(-c2ccc3ccccc3n2)c1=O	32*	-14	-15	2	0
CCOP(=O)(OCC)C(O)c1cc(OC)c(OC)c(OC)c1 (stereo not given)	8	-4	18	0	0
CN1/C(=C\C(=O)C[n+]2ccc3ccccc3c2)C(C)(C)c2ccccc21	.	.	-407	3	1
COc1cc(NS(=O)(=O)c2ccc(NC(=O)/C=C/c3cccc([N+](=O)[O-])c3)cc2)ncn1	.	.	33	-7	8.9*
Cc1c(Cl)cccc1NC(=O)Cc1ccc([N+](=O)[O-])cc1	.	.	-33	1	2
CN(C[C@H](CC1CCCCC1)N(C[C@H](Cc1ccccc1)N(CCc1ccccc1)N=O)N=O)N=O	.	.	.	2	11*
O=C(COC(=O)C1CC1)Nc1ccc2c(c1)OCO2	.	.	-59	-5	0
CC(=O)OCC1CCCC2=C(C)C(=O)CCC21COC(C)=O (stereo not given)	5	-26	42	1	0
Nc1c(C(=O)Nc2ccccc2)sc2nc(-c3ccco3)ccc12	-18	-11	80*	3	11*
Cc1cc(C)nc(NN=C(c2ccccc2)c2ccccc2)n1	-1	-43	.	0	0
Cc1cc(C)cc(NC(=O)c2ccc(Cn3nc(C)c(Cl)c3C)o2)c1	.	-11	0	-7	4
Cc1sc(NC(=O)c2ccccc2)c(C(=O)c2ccccc2)c1C	-5	-34	12	3	11*
Cn1c(=O)c2c(nc(NCCOc3ccc(C(C)(C)C)cc3)n2C)n(C)c1=O	5	-66	6	13*	6
O=C(c1ccc(Cl)c(Cl)c1)N1CCC(=O)N(C(COCc2cccc(C(F)(F)F)c2)Cc2ccccc2)CC1 (stereo not given)	7	-39	-24	0	9.0*
CCOC(=O)c1cnc(SC)nc1Nc1cccc2ccccc12	.	-2	12	-1	7
CCOC(=O)c1nn(-c2cccc(Cl)c2)c(C)c1C(C)=O	-3	-54	92*	-3	3
O=C1c2ccccc2-c2nc3ccccc3nc21	-15	85*	12	-1	0
CCC(C)c1ccccc1NC(=O)COC(=O)C1=COCCO1 (stereo not given)	.	.	.	-14	1
SMILES	Yeast life ext	BB579 growth dn	Insulin prom inh	Efa HMGR inh	RAM inhibit
COc1cc(S(=O)(=O)Nc2ccc(C)cc2)ccc1N=Cc1c(C)[nH]n(-c2ccccc2)c1=O	4	-37	72*	-8	6
CCOc1ccc(C(=O)NC(=S)Nc2ccc(NC(=O)c3ccco3)c(C)c2)cc1[N+](=O)[O-]	0	-10	.	2	6
Nc1[nH]c(=O)ncc1F	2	74*	33	1	0
Cc1nc(CSc2nnc(C)s2)cs1	4	-53	62*	-2	2
CCN(CC)S(=O)(=O)c1ccc(N2CCOCC2)c(NC(=O)Cc2ccccc2)c1	4	-32	.	-8	0
CCc1ccc(-c2csc(NC(=O)C3CCCO3)c2C(=O)OC(C)C)cc1 (stereo not given)	-14	-36	.	1	10*
COc1ccccc1-c1c(C(F)(F)F)oc2cc(OC(=O)c3ccc([N+](=O)[O-])cc3)ccc2c1=O	6	5	30	-7	0
CCCC(=O)Nc1ccc(C(=O)Nc2ccc([N+](=O)[O-])cc2OC)cc1	.	.	.	-2	4
CCCCCCOc1ccc(-c2ccc(C#N)cn2)cc1	-15	-76	-8	-1	10*
COc1ccc(NC(=S)NC(=O)c2ccccc2Cl)cc1	.	.	29	-2	0
CCOC(=S)SCC(=O)N1CCc2ccccc2C1C1C(=O)CC(C)(C)CC1=O (stereo not given)	37*	-28	.	-6	2
N/C(Cc1ccc([N+](=O)[O-])cc1)=N\OC(=O)c1ccccc1F	.	.	.	-5	2
CCN(CC)S(=O)(=O)c1cccc(NC(=O)c2ccccc2Br)c1	.	.	77*	-3	4
COc1ccc(CCNCc2ccc(OCC(=O)N3CCCCC3)c(OC)c2)cc1OC	.	.	.	-4	0
CCOC(=O)C1Cc2cc3c(cc2C1=O)CC(C(=O)OCC)C3=O (stereo not given)	51*	-10	.	1	-1
Clc1ccc2c(NCc3ccco3)ncnc2c1	-14	-54	79*	-8	0
N#Cc1c2c(c(-c3ccccc3Cl)[nH]c1=S)CCCC2	.	.	0	24*	0
COc1ccccc1-c1nc(C#N)c(N2CCN(C(c3ccccc3)c3ccccc3)CC2)o1	-6	-24	73*	-3	4
CCOC(=O)c1c(-c2ccc(-c3ccccc3)cc2)csc1NC(=O)CCN1CCOCC1	-8	95*	.	3	1
COc1cccc(OC)c1CN1CCCC(C(=O)c2ccccc2SC)C1 (stereo not given)	.	.	25	-8	1
COc1ccc(C=C(c2ccc(OC)cc2)c2ccc(OC)cc2)cc1	-2	-67	39	-5	8.5*
Cc1ccc(-c2csc3ncnc(N4CCN(C(=O)c5ccccc5)CC4)c23)cc1	29	-63	0	1	0
CCN(C(=O)COC(=O)c1ccc(N2C(=O)c3ccccc3C2=O)cc1)C1CCS(=O)(=O)C1 (stereo not given)	.	.	.	-8	3
O=C(Nc1ccc(F)cc1)C1CC(=O)n2cnnc2N1 (stereo not given)	.	.	.	9.7*	2
CCCCC(=NCCc1c(C)[nH]c2ccc(OC)cc12)C1=C(O)CC(c2ccccc2)CC1=O (stereo not given)	.	.	-73	5	5
CCN(c1ccccc1)S(=O)(=O)c1ccc(C(=O)Oc2ccc(C(C)=O)cc2)cc1	7	-26	-35	-2	9.1*
CCOC(=O)c1cnc(SC)nc1Oc1cccc(NC(=O)c2cccc(Cl)c2Cl)c1	0	-75	-27	0	9.4*
COc1cc(NC(=O)CSc2ncnc3scc(-c4ccccc4)c23)c(C(=O)O)cc1OC	.	.	-33	-7	7
